Measurements taken from publication PMC11865470 (Communications Biology, 2025).

Key:
Type in all cases: cell-based
Kir2.1 = Kir2.1 (Homo sapiens, UniProt P63252); test: whole-cell patch-clamp, off-target channel, 10 μM compound; settings: vs 0.1% DMSO
NaV1.5 = NaV1.5 (Homo sapiens, UniProt Q14524); test: whole-cell patch-clamp, off-target channel, 10 μM compound
Procedure, shortened: (§1)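 NaV channels, transiently transfected HEK293T cells, whole-cell, 16–24 h after seeding. Pipette (mM): 140 CsF, 1 EGTA, 10 NaCl, 10 HEPES, pH 7.4. Bath (mM): 140 NaCl, 5 KCl, 2 CaCl2, 1 MgCl2, 10 glucose, 10 HEPES, pH 7.4. Bath with 0.1% DMSO applied before 10 μM test compound. Inhibition ratios compared by unpaired t-test, n = 5.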

NaV1.7 = NaV1.7 (Homo sapiens, UniProt Q15858); test: as above
NaV1.7, sequence (Q15858 whole entry): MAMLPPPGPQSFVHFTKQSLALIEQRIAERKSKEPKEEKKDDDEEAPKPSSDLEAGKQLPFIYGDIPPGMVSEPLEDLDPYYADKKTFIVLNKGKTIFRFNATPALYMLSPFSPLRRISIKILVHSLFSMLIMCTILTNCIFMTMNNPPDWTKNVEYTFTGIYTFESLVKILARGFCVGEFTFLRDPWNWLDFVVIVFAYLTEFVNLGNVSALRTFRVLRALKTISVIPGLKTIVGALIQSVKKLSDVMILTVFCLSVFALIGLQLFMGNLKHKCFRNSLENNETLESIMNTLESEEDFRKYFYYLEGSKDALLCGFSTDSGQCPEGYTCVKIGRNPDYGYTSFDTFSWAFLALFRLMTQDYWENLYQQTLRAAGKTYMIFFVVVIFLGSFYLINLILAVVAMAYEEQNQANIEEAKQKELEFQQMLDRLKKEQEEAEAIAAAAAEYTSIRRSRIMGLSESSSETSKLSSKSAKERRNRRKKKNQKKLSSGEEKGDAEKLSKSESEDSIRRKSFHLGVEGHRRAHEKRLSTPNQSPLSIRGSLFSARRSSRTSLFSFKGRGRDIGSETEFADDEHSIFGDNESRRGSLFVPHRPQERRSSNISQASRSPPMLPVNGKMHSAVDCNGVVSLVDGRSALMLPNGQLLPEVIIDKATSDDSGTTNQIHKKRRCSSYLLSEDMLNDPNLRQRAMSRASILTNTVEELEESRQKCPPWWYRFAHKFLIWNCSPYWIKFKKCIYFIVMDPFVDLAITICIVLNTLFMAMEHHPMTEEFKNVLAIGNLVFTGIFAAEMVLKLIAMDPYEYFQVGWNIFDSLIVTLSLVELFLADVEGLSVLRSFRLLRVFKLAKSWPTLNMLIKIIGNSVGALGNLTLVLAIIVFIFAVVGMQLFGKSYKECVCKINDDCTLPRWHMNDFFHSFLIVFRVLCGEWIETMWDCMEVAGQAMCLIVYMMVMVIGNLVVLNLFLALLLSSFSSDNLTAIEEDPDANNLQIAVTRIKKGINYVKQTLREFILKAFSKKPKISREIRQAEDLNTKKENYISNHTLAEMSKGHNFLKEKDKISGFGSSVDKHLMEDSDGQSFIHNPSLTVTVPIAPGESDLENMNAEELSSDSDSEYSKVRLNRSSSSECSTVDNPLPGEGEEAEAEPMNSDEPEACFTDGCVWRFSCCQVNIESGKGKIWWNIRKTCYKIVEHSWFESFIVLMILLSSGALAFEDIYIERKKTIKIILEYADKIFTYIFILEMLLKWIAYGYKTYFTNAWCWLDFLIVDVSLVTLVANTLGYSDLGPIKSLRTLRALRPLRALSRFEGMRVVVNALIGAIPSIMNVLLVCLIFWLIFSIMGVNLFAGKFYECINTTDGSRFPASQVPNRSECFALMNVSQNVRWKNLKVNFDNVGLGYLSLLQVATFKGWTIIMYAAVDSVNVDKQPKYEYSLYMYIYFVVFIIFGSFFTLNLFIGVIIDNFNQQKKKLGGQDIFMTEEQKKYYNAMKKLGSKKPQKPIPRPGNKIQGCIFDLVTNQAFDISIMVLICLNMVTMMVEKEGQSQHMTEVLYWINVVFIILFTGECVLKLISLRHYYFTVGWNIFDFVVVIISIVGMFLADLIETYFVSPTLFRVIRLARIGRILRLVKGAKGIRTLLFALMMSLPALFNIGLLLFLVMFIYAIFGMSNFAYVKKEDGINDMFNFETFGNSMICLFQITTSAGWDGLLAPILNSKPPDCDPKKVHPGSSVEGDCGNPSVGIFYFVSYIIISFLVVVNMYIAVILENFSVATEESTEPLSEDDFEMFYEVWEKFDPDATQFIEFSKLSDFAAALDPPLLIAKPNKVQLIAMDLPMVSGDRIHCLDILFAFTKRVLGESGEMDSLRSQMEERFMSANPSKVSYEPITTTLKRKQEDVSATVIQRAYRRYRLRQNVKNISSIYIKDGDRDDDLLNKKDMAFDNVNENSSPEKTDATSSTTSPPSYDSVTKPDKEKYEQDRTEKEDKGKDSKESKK
Procedure, shortened: as §1

hERG = hERG (Homo sapiens, UniProt Q12809); test: whole-cell patch-clamp, off-target channel, 10 μM compound
Procedure, shortened: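 hERG, transiently transfected HEK293T cells, whole-cell recording 16–24 h after seeding. Bath containing 0.1% DMSO applied first, then 10 μM test compound. Inhibition ratio from DMSO compared with that from compound by unpaired t-test, n = 5.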

ASIC1a = ASIC1a (Rattus norvegicus, UniProt P55926); test: whole-cell patch-clamp, off-target channel, 10 μM compound; settings: vs 0.1% DMSO
ASIC1a, sequence (P55926 whole entry): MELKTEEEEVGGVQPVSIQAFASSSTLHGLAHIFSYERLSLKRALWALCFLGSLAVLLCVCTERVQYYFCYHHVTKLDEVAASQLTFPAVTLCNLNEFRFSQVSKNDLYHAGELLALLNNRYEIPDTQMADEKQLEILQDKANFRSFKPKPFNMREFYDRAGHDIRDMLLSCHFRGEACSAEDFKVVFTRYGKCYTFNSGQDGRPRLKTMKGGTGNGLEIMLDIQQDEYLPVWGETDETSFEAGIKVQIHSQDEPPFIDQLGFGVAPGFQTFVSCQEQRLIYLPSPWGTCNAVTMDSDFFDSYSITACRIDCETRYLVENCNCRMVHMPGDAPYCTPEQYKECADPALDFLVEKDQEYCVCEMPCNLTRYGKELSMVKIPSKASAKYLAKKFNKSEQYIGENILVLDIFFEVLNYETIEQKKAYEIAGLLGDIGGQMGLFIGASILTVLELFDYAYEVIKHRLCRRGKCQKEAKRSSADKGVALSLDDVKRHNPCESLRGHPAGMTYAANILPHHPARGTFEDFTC
Procedure, shortened: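 ASIC channels in transfected HEK293T cells, whole-cell. Pipette (mM): 140 CsF, 11 EGTA, 1 CaCl2, 2 TEA-Cl, 4 MgCl2, 10 HEPES, pH 7.3. NaCl-based bath with 20 mM HEPES (pH 7.4) or 20 mM MES (pH 5.5). 0.1% DMSO bath applied before 10 μM test compound. Inhibition ratios compared by unpaired t-test, n = 5.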

CaV3.1 = CaV3.1 (Homo sapiens, UniProt O43497); test: whole-cell patch-clamp, off-target channel, 10 μM compound
Procedure, shortened: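 CaV channels in transfected HEK293T cells, whole-cell. Pipette (mM): 120 CsMeSO3, 2 Mg-ATP, 11 EGTA, 10 HEPES, pH 7.4. Bath (mM): 138 NaCl, 5.6 KCl, 2.6 CaCl2, 20 TEA-Cl, 5 glucose, 5 HEPES, pH 7.4. 0.1% DMSO bath applied before 10 μM test compound. Inhibition ratios compared by unpaired t-test, n = 5.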

[1] = biological target: T1, Otop1 channels from human origin (hOtop1) (Homo sapiens, UniProt Q7RTM1); test: whole-cell patch-clamp, pH 5.5-evoked currents; settings: 10 μM
T1 sequence (Q7RTM1 1-612): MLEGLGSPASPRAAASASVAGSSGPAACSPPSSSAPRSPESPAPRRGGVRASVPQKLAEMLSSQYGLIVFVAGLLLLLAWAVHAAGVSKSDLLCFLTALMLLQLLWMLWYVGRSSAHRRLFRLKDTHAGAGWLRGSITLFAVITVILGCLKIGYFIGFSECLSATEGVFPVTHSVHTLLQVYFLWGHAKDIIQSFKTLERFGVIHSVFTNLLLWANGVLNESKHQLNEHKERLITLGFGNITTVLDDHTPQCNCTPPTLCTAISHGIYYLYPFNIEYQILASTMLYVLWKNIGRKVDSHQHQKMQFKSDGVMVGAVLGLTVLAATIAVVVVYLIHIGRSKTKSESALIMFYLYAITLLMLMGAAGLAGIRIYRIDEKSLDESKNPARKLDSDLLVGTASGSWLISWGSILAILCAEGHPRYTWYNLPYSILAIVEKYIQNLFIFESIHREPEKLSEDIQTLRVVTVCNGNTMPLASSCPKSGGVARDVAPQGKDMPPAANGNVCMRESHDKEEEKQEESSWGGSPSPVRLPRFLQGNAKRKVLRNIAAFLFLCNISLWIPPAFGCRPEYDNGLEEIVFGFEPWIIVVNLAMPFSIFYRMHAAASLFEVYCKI
Procedure, shortened: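 Channel plasmid (2.5 μg) was co-transfected with EGFP plasmid (0.5 μg) using Lipofectamine 2000 into PAC-knockout HEK293T cells. Whole-cell recording 16–24 h after seeding, with Cs-aspartate pipette solution (pH 7.3). Currents evoked by pH 5.5 bath (160 mM NMDG-Cl, 2 mM CaCl2, 10 mM MES); test compound 10 μM.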

[2] = biological target: T2, mouse Otop1 (mOtop1) channels (Mus musculus, UniProt Q80VM9); test: activation time constant; settings: 10 μM; before or concurrently with pH 5.5 stimulus
T2 sequence (Q80VM9 1-600): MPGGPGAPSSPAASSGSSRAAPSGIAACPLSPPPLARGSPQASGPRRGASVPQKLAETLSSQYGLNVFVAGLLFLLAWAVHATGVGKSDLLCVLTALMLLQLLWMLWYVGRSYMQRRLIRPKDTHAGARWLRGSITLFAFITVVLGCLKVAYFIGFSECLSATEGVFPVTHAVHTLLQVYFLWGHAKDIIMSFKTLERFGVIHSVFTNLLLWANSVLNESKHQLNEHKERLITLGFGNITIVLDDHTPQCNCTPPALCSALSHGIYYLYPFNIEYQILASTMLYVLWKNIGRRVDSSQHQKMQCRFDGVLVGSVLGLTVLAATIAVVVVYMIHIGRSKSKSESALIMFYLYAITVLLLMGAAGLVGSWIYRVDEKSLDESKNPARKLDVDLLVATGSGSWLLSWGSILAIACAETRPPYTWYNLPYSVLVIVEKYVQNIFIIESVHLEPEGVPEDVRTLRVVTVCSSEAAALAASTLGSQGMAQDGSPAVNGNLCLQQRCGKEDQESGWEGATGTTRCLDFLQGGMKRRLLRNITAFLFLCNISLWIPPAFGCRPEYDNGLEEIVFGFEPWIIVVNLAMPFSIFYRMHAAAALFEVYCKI

mOtop1 R554C = mOtop1 R554C (Mus musculus, UniProt Q80VM9, R554C); test: patch-clamp, mOtop1 mutant; settings: Fig 5G, H
mOtop1 E226A = mOtop1 E226A (Mus musculus, UniProt Q80VM9, E226A); test: patch-clamp, mOtop1 mutant; settings: 10 μM; pH 5.5
Procedure, shortened: (§2)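 Alanine-substituted mOtop1 mutants were co-transfected (2.5 μg channel plus 0.5 μg EGFP plasmid, Lipofectamine 2000) into PAC-knockout HEK293T cells. Whole-cell recording 16–24 h after seeding on PLL coverslips. Pipette (mM): 120 Cs-aspartate, 15 CsCl, 2 Mg-ATP, 5 EGTA, 2.4 CaCl2, 10 HEPES, pH 7.3. Bath (mM): 160 NMDG-Cl, 2 CaCl2, 10 MES, pH 5.5, with 10 μM test compound. Response compared with wild-type mOtop1.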

mOtop1 I241A = mOtop1 I241A (Mus musculus, UniProt Q80VM9, I241A); test: patch-clamp, mOtop1 mutant; settings: 10 μM; pH 5.5
Procedure, shortened: as §2

Kir2.1, sequence (P63252 whole entry): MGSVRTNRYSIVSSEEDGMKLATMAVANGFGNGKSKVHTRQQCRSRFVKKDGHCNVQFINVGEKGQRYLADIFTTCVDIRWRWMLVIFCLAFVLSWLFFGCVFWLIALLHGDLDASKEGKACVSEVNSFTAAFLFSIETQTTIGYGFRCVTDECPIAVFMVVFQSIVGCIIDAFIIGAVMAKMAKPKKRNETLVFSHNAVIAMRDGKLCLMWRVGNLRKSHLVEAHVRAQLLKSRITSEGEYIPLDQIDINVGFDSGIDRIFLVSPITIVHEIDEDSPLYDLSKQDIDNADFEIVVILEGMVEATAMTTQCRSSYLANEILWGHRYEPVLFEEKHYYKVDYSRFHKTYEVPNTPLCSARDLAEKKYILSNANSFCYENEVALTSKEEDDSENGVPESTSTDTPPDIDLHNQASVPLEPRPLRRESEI
NaV1.5, sequence (Q14524 whole entry): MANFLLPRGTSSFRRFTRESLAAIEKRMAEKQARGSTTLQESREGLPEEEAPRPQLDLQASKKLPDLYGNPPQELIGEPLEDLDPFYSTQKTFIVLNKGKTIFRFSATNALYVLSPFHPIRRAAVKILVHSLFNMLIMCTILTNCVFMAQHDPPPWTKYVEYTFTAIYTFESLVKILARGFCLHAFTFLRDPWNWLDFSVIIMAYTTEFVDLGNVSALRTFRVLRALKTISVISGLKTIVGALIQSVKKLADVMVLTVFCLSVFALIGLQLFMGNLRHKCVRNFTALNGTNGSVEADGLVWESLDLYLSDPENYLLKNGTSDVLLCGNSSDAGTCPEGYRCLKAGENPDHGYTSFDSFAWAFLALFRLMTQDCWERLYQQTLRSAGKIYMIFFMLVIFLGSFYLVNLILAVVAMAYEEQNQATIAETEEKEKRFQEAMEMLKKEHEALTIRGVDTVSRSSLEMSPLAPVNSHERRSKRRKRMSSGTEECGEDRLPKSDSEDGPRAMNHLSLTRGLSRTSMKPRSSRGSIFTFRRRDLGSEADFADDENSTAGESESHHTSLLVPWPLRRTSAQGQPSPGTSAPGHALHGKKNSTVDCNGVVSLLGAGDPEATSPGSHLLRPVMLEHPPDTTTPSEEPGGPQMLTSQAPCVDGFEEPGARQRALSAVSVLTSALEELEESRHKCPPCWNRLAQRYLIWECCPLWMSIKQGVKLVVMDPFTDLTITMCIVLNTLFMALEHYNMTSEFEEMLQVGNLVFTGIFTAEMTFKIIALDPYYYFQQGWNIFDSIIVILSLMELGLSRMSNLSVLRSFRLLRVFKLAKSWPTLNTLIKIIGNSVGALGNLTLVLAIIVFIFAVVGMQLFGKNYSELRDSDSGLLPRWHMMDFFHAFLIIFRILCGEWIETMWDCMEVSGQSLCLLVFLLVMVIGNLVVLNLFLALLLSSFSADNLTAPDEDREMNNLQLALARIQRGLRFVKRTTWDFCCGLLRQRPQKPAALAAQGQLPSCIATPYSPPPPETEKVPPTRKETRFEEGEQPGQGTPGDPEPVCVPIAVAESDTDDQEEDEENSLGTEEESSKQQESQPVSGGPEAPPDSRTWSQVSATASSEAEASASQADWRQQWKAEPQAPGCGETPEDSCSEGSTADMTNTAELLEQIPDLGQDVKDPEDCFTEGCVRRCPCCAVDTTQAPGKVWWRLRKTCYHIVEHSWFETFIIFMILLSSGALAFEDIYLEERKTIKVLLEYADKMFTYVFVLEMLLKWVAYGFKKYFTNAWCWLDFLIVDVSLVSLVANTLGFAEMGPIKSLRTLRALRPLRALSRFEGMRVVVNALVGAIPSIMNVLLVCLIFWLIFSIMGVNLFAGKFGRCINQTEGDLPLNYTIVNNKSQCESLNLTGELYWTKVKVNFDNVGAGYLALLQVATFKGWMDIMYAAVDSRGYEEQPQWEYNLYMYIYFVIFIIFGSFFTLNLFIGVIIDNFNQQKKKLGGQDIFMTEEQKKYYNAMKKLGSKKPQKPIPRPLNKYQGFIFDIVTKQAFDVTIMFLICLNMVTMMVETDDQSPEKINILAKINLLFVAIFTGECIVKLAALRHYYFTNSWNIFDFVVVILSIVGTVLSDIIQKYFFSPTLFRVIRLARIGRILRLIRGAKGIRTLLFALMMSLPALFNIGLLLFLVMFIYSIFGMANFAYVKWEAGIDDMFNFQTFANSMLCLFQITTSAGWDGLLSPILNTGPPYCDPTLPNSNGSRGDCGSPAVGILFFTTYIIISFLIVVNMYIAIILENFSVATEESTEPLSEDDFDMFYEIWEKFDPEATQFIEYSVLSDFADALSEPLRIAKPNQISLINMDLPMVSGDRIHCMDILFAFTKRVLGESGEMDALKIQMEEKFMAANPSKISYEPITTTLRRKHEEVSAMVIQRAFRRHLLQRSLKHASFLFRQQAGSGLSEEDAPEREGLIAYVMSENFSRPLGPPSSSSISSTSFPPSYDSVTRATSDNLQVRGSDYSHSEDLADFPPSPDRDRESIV

Structure (SMILES)	sensitivity of channel to compound (Kir2.1)	inhibition ratio (NaV1.5)	inhibition ratio (NaV1.7)	inhibition ratio (hERG)	sensitivity of channel to compound (ASIC1a)	sensitivity of channel to compound (CaV3.1; vs 0.1% DMSO)	effect on hOtop1 currents [1]	effect on the activation rate of mOtop1 channels [2]	effect of mutation on MFaN's potentiation effect vs WT mOtop1 (mOtop1 R554C)	sensitivity of channel to compound (NaV1.7; vs 0.1% DMSO)	response of mutant to MFaN compared to wild-type mOtop1 (mOtop1 E226A)	inhibition ratio (CaV3.1)	response of mutant to MFaN compared to wild-type mOtop1 (mOtop1 I241A)
CC(C)c1noc2ncc(C(=O)c3ccccc3O)cc12 [HIMOP, (2-hydroxyphenyl)-(3-propan-2-yl-5-isoxazolo[5,4-b]pyridinyl)methanone]	completely resistant	8.9%	11.3%	8.5%	completely resistant	completely resistant	potent potentiation effects						
Cc1ccc(C(=O)Nc2ccc3ccccc3c2)o1 [MFaN, 5-methyl-N-2-naphthyl-2-furamide]	completely resistant	14.8%		13.7%	completely resistant		potent potentiation effects	had no effect	eliminated	completely resistant	markedly reduced	11.7%	markedly reduced
Cc1cc(NC(=O)c2ccc(Br)o2)ccc1NC(=O)c1ccco1 [B2FAMP, 5-Bromo-N-[4-(2-furoylamino)-3-methylphenyl]-2-furamide]							potent potentiation effects						
